The test system of data set [1] is Mycobacterium tuberculosis. The experiment in a line: Antitubercular activity against Mycobacterium tuberculosis H37Rv assessed as reduction in microbial growth incubated for 5 days by visual inspection method. Format: functional. To be noted: 120 h, time 5 day. The essentials: (§1)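 Two-fold serial dilution in Middlebrook 7H9-ADS-Gly broth, final concentrations 20 down to 1.25 μM, from DMSO stocks. Inoculated with about 10^6 CFU of mid-log H37Rv, incubated 37 °C for five days. Turbidity recorded visually, then MTT added. MIC is the lowest concentration preventing growth (yellow colour). Three biological repeats, each in technical duplicate; rifampicin control.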

For data set [2], the target named is T1, Enoyl-[acyl-carrier-protein] reductase [NADH] (Mycobacterium tuberculosis) (UniProt P9WGR1).
T1 sequence (whole entry): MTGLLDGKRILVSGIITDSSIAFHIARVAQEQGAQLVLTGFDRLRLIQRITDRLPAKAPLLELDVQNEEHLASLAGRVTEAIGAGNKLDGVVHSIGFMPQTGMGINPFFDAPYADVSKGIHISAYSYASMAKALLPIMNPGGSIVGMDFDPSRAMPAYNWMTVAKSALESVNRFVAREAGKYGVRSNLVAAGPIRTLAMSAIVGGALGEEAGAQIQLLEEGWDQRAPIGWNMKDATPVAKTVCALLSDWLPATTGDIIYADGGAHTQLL
In words: Inhibition of Mycobacterium tuberculosis InhA at 40 uM using DD-CoA as substrate relative to control. The essentials: (§2)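 Wild-type InhA (100 nM) starts the reaction with 25 μM trans-2-dodecenoyl-CoA and 250 μM NADH in 30 mM PIPES, 150 mM NaCl, pH 6.8. Compound is present at a fixed 40 or 50 μM. Initial velocity is compared with a no-inhibitor control and expressed as percent inhibition.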

In another data set the test system is Vero. In words: Cytotoxicity against African green monkey Vero cells assessed as reduction in cell viability incubated for 48 hrs by neutral red assay. Format: cell-based. The conditions noted are these: Chlorocebus sabaeus. The essentials: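 Vero cells grown in MEM with 10% heat-inactivated FCS, 0.15% NaHCO3, penicillin and streptomycin at 37 °C, 5% CO2. Seeded at 25 000 cells per well, 24 h, then compound for 48 h. Viable cells by neutral red uptake. IC50 from log plots of growth inhibition against concentration. Doxorubicin positive control, DMSO vehicle control. Top concentration 20 μM.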

A further data set has as its system Leishmania donovani. In words: Antileishmanial activity against promastigote form of Leishmania donovani S1 Sudan assessed as reduction in parasite growth incubated for 72 hrs by alamar blue assay. Format: functional, organism-based. The essentials:
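S1 Sudan promastigotes kept at 26 °C in RPMI-1640 (no bicarbonate or pyruvate) with 10% FBS, subcultured twice weekly. Compounds added to promastigotes at 2 × 10^6 cells per mL at final 40, 8 and 1.6 μg mL−1, 72 h at 26 °C. Growth read by Alamar blue. IC50 from non-linear dose–response logistic regression. Triplicate. Pentamidine and amphotericin B standards.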

Data set [3] is described as follows: Lipophilicity, log P of the compound. It is filed as physicochemical. To be noted: octanol/water.
The subject of data set [4] is Mycobacterium tuberculosis. The experiment in a line: Antitubercular activity against Mycobacterium tuberculosis H37Rv assessed as reduction in microbial growth incubated. It is filed as functional. The essentials: as §1
The target of data set [5] is T1, Enoyl-[acyl-carrier-protein] reductase [NADH] (Mycobacterium tuberculosis). The experiment in a line: Inhibition of Mycobacterium tuberculosis InhA at 50 uM using DD-CoA as substrate relative to control. The essentials:
as §2

For data set [6] the target is unchanged. The experiment in a line: Inhibition of recombinant Mycobacterium tuberculosis InhA expressed in Escherichia coli BL21 using DD-CoA as substrate by UV-Vis spectrophotometry. To be noted: time 5.0 min.
For data set [7], the system named is Mycobacterium tuberculosis. In words: Antitubercular activity against Mycobacterium tuberculosis H37Rv assessed as reduction in microbial growth incubated for 1 week by MTT assay. Format: functional. The conditions noted are these: 168 h, time 1 weeks. For orientation: Tetrazolium assays rely on reduction of a dye to a coloured formazan, in cell work by metabolically active cells.

Data set [8] relates to Mycobacterium tuberculosis. The experiment in a line: Antitubercular activity against Mycobacterium tuberculosis H37Rv assessed as reduction in microbial growth incubated for 5 to 7 days by inverted plate count method. Format: functional. To be noted: time 5-7 day.

These results are taken from ChEMBL document CHEMBL4673194 (RSC Med Chem, 2021).

Calls of active or inactive are those of the source. No cut-off for these calls is given here.

Consider `Oc1cc(Cl)ccc1Oc1ccc(Cl)cc1Cl` [TRICLOSAN], for which the MIC99 (usually the lowest concentration that inhibits either 99% of growth or 99% of the strains tested, depending on the study) in [1] stood at 43 µM.

On to `CCCCCCCCCCCCCn1cc(COc2ccccc2O)nn1`, for which the inhibition – broadly, how much of the control response was suppressed – in [2] worked out at 63%. In addition, the IC50 (in general, the concentration that inhibits the measured activity by half) is over 20 µM in the data set on Vero and 13.4 µM in the data set with Leishmania donovani. Further, in data set [1], the MIC99 is over 100 µM. Moreover, in data set [3], the lipophilicity (logP) (commonly the decadic logarithm of the partition coefficient of the neutral form, usually between octanol and water) worked out at 5.67.

In the case of `Cc1ccccc1Oc1ccc(Cn2cc(-c3ccccc3)nn2)cc1O`, the MIC (usually the lowest concentration found to suppress growth) in [4] is at most 11.1 µM.

As to `CCc1cn(Cc2ccc(Oc3ccccc3C#N)c(O)c2)nn1`, the MIC in data set [4] was 2.02 µM.

`Oc1ccccc1Cn1cc(-c2ccccc2)nn1`: the inhibition result in data set [5] is “inactive”. Further, the IC50 was over 20 µM in the data set on Vero and over 60 µM with Leishmania donovani. Besides, the MIC99 in data set [1] was 20 µM.

On to `CC(C)=CCC/C(C)=C/Cn1cc(COc2ccccc2O)nn1`, for which, in data set [2], the inhibition result was “inactive”. The IC50 in the data set with Vero was over 20 µM; in the data set with Leishmania donovani it was 51.9 µM. Also, in data set [1], the MIC99 was over 100 µM.

With `CCc1cn(Cc2ccc(Oc3ccccc3C)c(O)c2)nn1`, the MIC in data set [4] was determined as 3.9 µM.

For the compound `CCCCc1cn(Cc2ccc(Oc3ccc(Cl)cc3O)c(Cl)c2)nn1`, in data set [6], the inhibition was 98%. Besides, in [7], the MIC worked out at 1.5 µM.

Turning to `CCCCCCCCc1ccc(Oc2ccccc2)c(O)c1`, in [8], the MIC was found to be 1.9 µM.

The compound `CCCc1cn(Cc2ccccc2O)nn1` showed an inhibition in data set [5] of 92%. For the same compound, the IC50 was over 20 µM in the data set on Vero and over 60 µM in the data set on Leishmania donovani. Moreover, the MIC99 in [1] stood at 20 µM.

As to `CCCCCc1cn(Cc2ccccc2O)nn1`, the inhibition result in data set [5] was “inactive”. Besides, the IC50 is over 20 µM in the data set with Vero and over 60 µM in the data set on Leishmania donovani. For the same compound, the MIC99 in [1] was 20 µM.

`CCCCCc1c(CO)nnn1Cc1ccc2ccccc2c1`: in [5], the inhibition entry is “inactive”. Further, the IC50 was over 20 µM in the data set on Vero and 31.4 µM with Leishmania donovani. Also, the MIC99 in data set [1] was over 100 µM.

On to `C[C@@H]1[C@H](O)[C@@H](C)/C=C/C=C/C=C/C=C/C=C/C=C/C=C/[C@H](O[C@@H]2O[C@H](C)[C@@H](O)[C@H](N)[C@@H]2O)C[C@@H]2O[C@](O)(C[C@@H](O)C[C@@H](O)[C@H](O)CC[C@@H](O)C[C@@H](O)CC(=O)O[C@H]1C)C[C@H](O)[C@H]2C(=O)O` [AMPHOTERICIN B], for which the IC50 in the data set on Leishmania donovani turned out to be 0.11 µM.

In data set [2], `CC(C)=CCC/C(C)=C\Cn1cc(COc2ccccc2O)nn1` displayed an inhibition of 85%. Further, the IC50 with Vero was over 20 µM; in the data set with Leishmania donovani it was 55 µM. In addition, the MIC99 in [1] is over 100 µM.
